Laboratory results as given in ChEMBL document CHEMBL5705905, “Pharmacological targeting of kinases MST1 and MST2 augments tissue repair and regeneration” (Sci Transl Med, 2016).
Calls of active or inactive are those of the source. The calls are words filed in the database; no cut-off is given here.

What was measured:
[1] = target: T1, Serine/threonine-protein kinase 3 (Homo sapiens, UniProt Q13188); assay: Inhibition of recombinant His-tagged full-length MST2 (unknown origin) expressing in Escherichia coli assessed as GST-tagged MOB1a phosphorylation level incubated for 30 mins by immunoblot analysis
T1 sequence (Q13188 whole entry): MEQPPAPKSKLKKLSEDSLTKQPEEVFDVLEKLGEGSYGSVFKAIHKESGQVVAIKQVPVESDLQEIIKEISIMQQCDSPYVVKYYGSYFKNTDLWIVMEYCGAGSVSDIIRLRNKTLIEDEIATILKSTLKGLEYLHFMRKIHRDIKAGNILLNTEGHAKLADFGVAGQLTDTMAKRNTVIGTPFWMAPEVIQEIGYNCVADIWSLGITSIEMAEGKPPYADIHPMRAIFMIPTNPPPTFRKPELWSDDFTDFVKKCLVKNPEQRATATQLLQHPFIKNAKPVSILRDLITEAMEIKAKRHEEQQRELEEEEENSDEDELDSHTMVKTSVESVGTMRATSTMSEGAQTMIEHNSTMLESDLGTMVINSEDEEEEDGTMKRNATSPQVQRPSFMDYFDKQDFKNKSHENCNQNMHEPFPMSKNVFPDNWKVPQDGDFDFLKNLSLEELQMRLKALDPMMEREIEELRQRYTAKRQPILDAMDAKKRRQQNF

[2] = target: Aurora kinase A (Homo sapiens) (UniProt O14965); assay: Inhibition of AURKA (unknown origin) assessed as remaining activity at 1 uM by Kinome scan method relative to control
In short: (§1)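 Active-site-dependent competition-binding (KINOMEscan) panel of 468 kinases, test compound at 1 μM (from a 10 mM DMSO stock). Read-out is ctrl% = (test signal − positive control signal)/(negative control signal − positive control signal) × 100. DMSO is the negative control (100%) and a control compound is the positive control (0%). Lower ctrl% means tighter binding.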

[3] = target: T2, Serine/threonine-protein kinase 4 (Homo sapiens, UniProt Q13043); assay: Inhibition of recombinant His-tagged full-length MST1 (unknown origin) expressing in Escherichia coli assessed as MOB1a phosphorylation level incubated for 30 min in the presence of 10 uM ATP by immunoblot analysis
T2 sequence (Q13043 whole entry): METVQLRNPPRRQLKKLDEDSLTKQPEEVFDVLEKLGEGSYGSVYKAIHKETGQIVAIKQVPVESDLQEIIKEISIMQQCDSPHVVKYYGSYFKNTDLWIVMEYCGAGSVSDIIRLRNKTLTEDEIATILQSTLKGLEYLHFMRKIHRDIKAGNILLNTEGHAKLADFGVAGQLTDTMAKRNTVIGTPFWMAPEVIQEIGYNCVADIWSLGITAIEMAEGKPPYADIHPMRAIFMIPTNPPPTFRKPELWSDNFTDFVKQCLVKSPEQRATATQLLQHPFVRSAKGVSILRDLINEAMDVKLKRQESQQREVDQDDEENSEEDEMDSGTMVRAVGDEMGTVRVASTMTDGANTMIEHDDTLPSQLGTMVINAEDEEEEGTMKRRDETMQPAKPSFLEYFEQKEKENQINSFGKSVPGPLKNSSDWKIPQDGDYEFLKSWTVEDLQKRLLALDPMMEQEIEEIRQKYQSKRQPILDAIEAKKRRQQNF

[4] = target: Phosphatidylinositol 4,5-bisphosphate 3-kinase catalytic subunit delta isoform (Homo sapiens) (UniProt O00329); assay: Inhibition of PIK3CD (unknown origin) assessed as remaining activity at 1 uM by Kinome scan method relative to control
Chain of Phosphatidylinositol 4,5-bisphosphate 3-kinase catalytic subunit delta isoform (Homo sapiens) (O00329 whole entry, canonical isoform): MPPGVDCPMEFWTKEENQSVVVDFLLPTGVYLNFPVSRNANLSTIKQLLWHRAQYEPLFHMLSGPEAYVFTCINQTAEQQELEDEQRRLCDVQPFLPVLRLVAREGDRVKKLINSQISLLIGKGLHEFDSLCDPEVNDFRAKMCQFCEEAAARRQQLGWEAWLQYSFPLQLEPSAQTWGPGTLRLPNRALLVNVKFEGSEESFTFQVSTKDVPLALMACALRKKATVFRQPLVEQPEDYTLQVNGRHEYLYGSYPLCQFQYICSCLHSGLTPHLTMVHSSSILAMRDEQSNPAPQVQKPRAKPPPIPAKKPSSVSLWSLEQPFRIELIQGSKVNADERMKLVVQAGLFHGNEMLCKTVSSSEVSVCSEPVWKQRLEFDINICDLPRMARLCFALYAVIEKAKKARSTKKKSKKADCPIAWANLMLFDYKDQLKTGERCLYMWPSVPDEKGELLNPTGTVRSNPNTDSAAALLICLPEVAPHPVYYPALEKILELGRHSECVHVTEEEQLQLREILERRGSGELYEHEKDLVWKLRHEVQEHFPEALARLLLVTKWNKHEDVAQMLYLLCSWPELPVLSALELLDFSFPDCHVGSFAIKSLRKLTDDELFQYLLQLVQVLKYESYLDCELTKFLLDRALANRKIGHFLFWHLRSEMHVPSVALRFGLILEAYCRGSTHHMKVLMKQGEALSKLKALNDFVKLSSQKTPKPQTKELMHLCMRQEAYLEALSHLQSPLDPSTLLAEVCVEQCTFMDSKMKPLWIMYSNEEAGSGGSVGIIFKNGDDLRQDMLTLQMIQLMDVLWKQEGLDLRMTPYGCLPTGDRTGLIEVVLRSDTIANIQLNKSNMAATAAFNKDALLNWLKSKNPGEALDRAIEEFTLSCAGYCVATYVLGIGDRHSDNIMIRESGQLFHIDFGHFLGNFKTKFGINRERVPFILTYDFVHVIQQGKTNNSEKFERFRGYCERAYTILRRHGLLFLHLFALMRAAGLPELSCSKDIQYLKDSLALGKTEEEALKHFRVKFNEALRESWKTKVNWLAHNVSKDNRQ

[5] = test system: Mus musculus; assay: Protection against APAP induced liver injury in mouse assessed as continual expansion of centrilobular necrotic lesions at 1 mg/kg, ip administered at 1.5 hrs by TUNEL staining; type: functional, organism-based
[6] = target: Calcium-dependent protein kinase 1 (Plasmodium falciparum) (UniProt P62344); assay: Inhibition of Plasmodium falciparum CDPK1 assessed as remaining activity at 1 uM by Kinome scan method relative to control
Chain of Calcium-dependent protein kinase 1 (Plasmodium falciparum) (P62344 2-524 limits assumed): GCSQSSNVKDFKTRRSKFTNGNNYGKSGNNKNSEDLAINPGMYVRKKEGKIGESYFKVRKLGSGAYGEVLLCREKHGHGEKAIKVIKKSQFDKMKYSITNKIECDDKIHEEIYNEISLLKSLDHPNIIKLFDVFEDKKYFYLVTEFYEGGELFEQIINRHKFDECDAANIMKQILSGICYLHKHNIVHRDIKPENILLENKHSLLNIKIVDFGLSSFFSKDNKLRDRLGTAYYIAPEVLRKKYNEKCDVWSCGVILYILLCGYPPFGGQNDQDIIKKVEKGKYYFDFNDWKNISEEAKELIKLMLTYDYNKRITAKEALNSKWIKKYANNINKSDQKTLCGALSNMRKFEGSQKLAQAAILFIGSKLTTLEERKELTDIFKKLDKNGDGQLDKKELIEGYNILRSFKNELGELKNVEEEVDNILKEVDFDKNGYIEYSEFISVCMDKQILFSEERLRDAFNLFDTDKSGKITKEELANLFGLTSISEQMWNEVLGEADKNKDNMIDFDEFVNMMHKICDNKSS

[7] = target: Tyrosine-protein kinase Tec (Homo sapiens) (UniProt P42680); assay: Inhibition of TEC (unknown origin) assessed as remaining activity at 1 uM by Kinome scan method relative to control
Chain of Tyrosine-protein kinase Tec (Homo sapiens) (P42680 whole entry): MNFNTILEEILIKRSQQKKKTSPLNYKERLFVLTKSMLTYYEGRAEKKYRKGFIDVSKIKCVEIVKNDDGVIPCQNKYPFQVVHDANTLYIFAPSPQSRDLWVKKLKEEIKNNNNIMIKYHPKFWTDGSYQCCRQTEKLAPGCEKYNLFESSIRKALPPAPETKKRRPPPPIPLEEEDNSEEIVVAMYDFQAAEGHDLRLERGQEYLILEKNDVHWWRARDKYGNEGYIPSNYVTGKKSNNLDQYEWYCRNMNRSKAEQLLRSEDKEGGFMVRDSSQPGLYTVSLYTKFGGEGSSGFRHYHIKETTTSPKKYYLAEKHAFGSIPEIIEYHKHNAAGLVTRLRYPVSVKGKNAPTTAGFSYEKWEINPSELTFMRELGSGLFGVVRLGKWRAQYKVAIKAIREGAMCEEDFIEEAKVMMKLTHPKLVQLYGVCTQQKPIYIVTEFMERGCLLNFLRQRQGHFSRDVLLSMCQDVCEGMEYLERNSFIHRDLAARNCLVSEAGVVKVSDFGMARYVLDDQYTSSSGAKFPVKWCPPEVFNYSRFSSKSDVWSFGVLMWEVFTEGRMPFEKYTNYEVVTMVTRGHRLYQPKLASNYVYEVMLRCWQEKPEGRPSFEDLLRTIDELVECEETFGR

[8] = target: Calcium/calmodulin-dependent protein kinase kinase 2 (Homo sapiens) (UniProt Q96RR4); assay: Inhibition of CAMKK2 (unknown origin) assessed as remaining activity at 1 uM by Kinome scan method relative to control
Chain of Calcium/calmodulin-dependent protein kinase kinase 2 (Homo sapiens) (Q96RR4 2-588 limits assumed): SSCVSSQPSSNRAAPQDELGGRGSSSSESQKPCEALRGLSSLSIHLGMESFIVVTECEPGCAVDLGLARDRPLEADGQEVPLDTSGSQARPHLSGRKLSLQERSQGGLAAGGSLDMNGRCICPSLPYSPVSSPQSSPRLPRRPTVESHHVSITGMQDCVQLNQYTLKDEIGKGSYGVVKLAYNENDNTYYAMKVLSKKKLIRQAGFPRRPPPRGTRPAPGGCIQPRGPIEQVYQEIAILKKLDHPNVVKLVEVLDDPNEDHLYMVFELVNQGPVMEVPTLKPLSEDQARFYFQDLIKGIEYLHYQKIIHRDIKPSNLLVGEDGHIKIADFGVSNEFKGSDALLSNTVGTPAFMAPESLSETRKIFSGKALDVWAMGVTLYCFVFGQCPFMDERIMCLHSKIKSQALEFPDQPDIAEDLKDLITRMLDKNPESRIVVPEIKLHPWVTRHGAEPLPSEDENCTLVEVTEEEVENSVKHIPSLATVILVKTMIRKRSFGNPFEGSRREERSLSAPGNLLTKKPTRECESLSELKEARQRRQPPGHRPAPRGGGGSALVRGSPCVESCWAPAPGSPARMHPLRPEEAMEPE
In short: (§2)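 Active-site-dependent competition-binding profiling (KINOMEscan) at 1 μM against a 468-kinase panel; compound supplied from a 10 mM DMSO stock. Read-out is ctrl% = (test signal − positive control signal)/(negative control signal − positive control signal) × 100. DMSO is the negative control (100%) and a control compound the positive control (0%). Lower ctrl% means tighter binding.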

[9] = AUC (0 to infinity) in male Sprague-Dawley rat at 10 mg/kg, po measured for 24 hrs by LC-MS/MS analysis; type: ADME, organism-based; details: in vivo
In short: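 Sprague-Dawley rats, single intravenous or oral dose. Parameters (half-life, AUC, bioavailability) reported in a supplementary table.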

[10] = target: Cyclin-dependent kinase-like 3 (Homo sapiens) (UniProt Q8IVW4); assay: Inhibition of CDKL3 (unknown origin) assessed as remaining activity at 1 uM by Kinome scan method relative to control; in short: as §2
[11] = target: Serine/threonine-protein kinase ULK2 (Homo sapiens, UniProt Q8IYT8); assay: Binding affinity to ULK2 (unknown origin) assessed as dissociation constant
Chain of Serine/threonine-protein kinase ULK2 (Q8IYT8 whole entry): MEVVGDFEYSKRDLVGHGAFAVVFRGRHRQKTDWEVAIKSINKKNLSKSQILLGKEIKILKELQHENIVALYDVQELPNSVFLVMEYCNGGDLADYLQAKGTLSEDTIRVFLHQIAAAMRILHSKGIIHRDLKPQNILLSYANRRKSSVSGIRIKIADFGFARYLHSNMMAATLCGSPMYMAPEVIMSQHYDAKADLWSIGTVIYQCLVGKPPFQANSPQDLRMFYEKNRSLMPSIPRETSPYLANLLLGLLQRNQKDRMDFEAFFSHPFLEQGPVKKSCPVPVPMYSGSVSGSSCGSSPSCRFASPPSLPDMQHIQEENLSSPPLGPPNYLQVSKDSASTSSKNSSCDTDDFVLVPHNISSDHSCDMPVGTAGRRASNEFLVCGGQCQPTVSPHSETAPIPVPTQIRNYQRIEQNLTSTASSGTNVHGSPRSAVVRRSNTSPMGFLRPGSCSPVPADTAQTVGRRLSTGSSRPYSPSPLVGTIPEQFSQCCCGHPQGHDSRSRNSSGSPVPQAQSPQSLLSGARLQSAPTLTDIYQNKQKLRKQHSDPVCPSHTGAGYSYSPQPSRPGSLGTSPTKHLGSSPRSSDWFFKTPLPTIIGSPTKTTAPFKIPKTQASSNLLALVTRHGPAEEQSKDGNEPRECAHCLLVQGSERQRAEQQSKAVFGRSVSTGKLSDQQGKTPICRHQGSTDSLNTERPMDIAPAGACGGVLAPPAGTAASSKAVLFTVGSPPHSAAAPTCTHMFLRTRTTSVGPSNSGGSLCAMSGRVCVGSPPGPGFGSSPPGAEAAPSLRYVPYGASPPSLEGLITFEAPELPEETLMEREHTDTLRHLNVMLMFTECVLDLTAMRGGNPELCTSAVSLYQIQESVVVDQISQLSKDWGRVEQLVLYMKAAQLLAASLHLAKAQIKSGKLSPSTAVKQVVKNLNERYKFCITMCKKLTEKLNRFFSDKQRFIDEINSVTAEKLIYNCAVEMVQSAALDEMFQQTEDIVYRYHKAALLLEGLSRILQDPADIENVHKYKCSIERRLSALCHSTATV

[12] = target: Serine/threonine-protein kinase 26 (Homo sapiens, UniProt Q9P289); assay: Binding affinity to MST4 (unknown origin) assessed as dissociation constant
[13] = target: Tyrosine-protein kinase JAK1 (Homo sapiens, UniProt P23458); assay: Inhibition of JAK1 JH1 domain (unknown origin) assessed as remaining activity at 1 uM by Kinome scan method relative to control
Chain of Tyrosine-protein kinase JAK1 (P23458 whole entry, the tested form may be a part): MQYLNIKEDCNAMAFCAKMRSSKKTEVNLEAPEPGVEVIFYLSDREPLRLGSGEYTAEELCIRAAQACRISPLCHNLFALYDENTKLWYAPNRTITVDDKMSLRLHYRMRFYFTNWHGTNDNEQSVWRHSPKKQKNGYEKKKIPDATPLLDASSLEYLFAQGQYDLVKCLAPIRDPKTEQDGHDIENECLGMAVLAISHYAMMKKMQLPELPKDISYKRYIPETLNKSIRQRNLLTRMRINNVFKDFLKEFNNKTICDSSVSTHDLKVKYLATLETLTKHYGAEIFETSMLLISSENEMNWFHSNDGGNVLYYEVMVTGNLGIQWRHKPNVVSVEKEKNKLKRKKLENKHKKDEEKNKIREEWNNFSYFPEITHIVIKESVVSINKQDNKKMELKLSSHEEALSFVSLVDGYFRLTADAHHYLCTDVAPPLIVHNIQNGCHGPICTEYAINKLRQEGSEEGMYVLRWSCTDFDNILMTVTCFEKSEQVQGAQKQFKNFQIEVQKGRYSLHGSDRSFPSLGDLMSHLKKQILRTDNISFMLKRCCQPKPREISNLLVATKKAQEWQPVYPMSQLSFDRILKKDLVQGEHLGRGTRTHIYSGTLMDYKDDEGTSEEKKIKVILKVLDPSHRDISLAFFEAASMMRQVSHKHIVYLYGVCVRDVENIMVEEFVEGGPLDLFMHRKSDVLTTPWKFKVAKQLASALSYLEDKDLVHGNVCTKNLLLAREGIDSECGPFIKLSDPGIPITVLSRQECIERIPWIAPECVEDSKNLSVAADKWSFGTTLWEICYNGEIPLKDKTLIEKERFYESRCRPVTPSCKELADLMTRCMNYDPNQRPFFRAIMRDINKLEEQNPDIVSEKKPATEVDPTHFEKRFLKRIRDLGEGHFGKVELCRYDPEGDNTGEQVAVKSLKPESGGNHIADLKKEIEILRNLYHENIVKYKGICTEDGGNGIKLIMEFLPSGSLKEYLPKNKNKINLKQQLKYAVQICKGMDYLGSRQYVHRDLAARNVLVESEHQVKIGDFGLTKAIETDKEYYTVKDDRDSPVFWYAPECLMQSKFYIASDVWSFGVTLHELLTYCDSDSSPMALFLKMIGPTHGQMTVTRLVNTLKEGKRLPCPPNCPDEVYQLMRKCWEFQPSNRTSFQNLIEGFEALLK

[14] = target: Wee1-like protein kinase (Homo sapiens) (UniProt P30291); assay: Inhibition of WEE1 (unknown origin) assessed as remaining activity at 1 uM by Kinome scan method relative to control
[15] = test system: Tyrosine-protein kinase ABL1 (Homo sapiens), P00519 [F317I]; assay: Inhibition of ABL1 F317I mutant (unknown origin) assessed as remaining activity at 1 uM by Kinome scan method relative to control; in short: as §1
[16] = target: Phosphatidylinositol 3-kinase C2 domain-containing subunit gamma (Homo sapiens) (UniProt O75747); assay: Inhibition of PIK3C2G (unknown origin) assessed as remaining activity at 1 uM by Kinome scan method relative to control
[17] = target: Phosphatidylinositol 4-phosphate 5-kinase type-1 gamma (Homo sapiens, UniProt O60331); assay: Inhibition of PIP5K1C (unknown origin) assessed as remaining activity at 1 uM by Kinome scan method relative to control
[18] = target: Fibroblast growth factor receptor 2 (Homo sapiens) (UniProt P21802); assay: Inhibition of FGFR2 (unknown origin) assessed as remaining activity at 1 uM by Kinome scan method relative to control
[19] = organism: Homo sapiens; assay: Inhibition of recombinant His-tagged full-length MST1 Y101F/D109A mutant (unknown origin) expressing in Escherichia coli assessed as GST-tagged MOB1 phosphorylation level at 0.01 to 1 uM incubated for 15 min by immunoblot analysis; details: dose 0.01-1 µM

With `CN1C(=O)c2sccc2N(C)c2nc(Nc3ccc(S(N)(=O)=O)cc3)ncc21` the IC50 [1] was 38.2 nM, the Activity [2] was 0.05% and the IC50 [3] was 164 nM. For the same compound, the Activity [4] was 47%, the Activity [5] was “Active” and the Activity [6] was 100%. It also gave an Activity [7] of 100%, an Activity [8] of 84% and an AUC(0-inf) [9] of 1040 ng·h/mL. The Activity [10] was 91%, the Kd [11] was 35 nM and the Kd [12] was 16 nM. For the same compound, the Activity [13] was 97%, the Activity [14] was 100% and the Activity [15] was 40%. The Activity [16] was 100%, the Activity [17] was 10% and the Activity [18] was 100%. For the same compound, the inhibition [19] was “Active”.
